# Measured values as given in ChEMBL document CHEMBL4304798, “Iterative Optimization of the Cyclic Peptide SFTI-1 Yields Potent Inhibitors of Neutrophil Proteinase 3” (ACS Med Chem Lett, 2019).
# Active and inactive are the calls of the source. No cut-off for these calls is given here. Positions of bridges follow the written chain, without caps; N, C: chain ends. Non-standard residues stand in square brackets, D forms with d. Residues, ends and D or L forms follow the SMILES beside them. ξ: configuration not given here. *: point of attachment. ClZ = O=C(OCc1ccccc1Cl)*; ξAbu = CCC(N)C(=O)O
# How the values were obtained:
# [1] = Stability in human serum at 400 uM measured after 2 hrs by RP-HPLC analysis; format: ADME, cell-free
# Method in brief: (§1)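 Peptides incubated in human serum at 37 °C and sampled over time. Values are mean ± SEM from three experiments.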
# [2] = target: T1, Myeloblastin (Homo sapiens) (UniProt P24158); test: Competitive inhibition of purified human proteinase 3 at 160 nM using MeOSuc-AAPV-MCA as substrate by fluorescence based assay
# T1 sequence (whole entry): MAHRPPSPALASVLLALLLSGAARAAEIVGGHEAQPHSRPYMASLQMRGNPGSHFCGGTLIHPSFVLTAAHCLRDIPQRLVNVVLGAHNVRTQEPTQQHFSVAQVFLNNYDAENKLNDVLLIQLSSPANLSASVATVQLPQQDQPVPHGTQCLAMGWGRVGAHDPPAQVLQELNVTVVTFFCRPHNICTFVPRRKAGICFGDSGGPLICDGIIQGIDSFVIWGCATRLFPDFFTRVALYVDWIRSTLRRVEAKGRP
# Method in brief: (§2)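 Competitive inhibition screen against PR3, with each peptide variant tested at two fixed inhibitor concentrations.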
# [3] = target: T1, Myeloblastin (Homo sapiens); test: Competitive inhibition of purified human proteinase 3 at 40 nM using MeOSuc-AAPV-MCA as substrate by fluorescence based assay; method in brief: as §2
# [4] = target: T2, Cathepsin G (Homo sapiens, UniProt P08311); test: Inhibition of human Cathepsin G using Suc-AAPF-MCA as substrate by fluorescence based assay
# T2 sequence (P08311 whole entry): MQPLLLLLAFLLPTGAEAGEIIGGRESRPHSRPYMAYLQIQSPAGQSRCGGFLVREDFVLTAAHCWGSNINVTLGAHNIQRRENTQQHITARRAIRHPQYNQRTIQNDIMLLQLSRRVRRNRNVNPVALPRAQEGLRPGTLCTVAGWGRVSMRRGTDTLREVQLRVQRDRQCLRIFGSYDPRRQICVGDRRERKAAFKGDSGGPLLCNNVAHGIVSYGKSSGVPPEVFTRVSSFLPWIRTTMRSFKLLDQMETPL
# [5] = Stability in human serum at 400 uM measured after 24 hrs by RP-HPLC analysis; format: ADME, cell-free; settings: read-out: Stability; method in brief: as §1
# [6] = target: Trypsin (Homo sapiens, UniProt P07477+P07478+P35030); test: Inhibition of recombinant human trypsin using Boc-VPR-MCA as substrate by fluorescence based assay; format: protein assay
# [7] = target: T3, Neutrophil elastase (Homo sapiens, UniProt P08246); test: Inhibition of human neutrophil elastase using MeOSuc-AAPV-MCA as substrate by fluorescence based assay
# T3 sequence (P08246 whole entry): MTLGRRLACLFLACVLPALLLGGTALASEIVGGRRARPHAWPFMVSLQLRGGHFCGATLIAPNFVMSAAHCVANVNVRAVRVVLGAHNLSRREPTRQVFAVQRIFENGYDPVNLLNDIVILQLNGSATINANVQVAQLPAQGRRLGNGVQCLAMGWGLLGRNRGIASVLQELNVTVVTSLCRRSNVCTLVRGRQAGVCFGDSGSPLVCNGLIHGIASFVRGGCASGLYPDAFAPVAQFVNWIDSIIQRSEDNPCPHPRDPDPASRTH
# [8] = target: Chymotrypsin (Homo sapiens, UniProt Q99895+P17538+P40313+Q6GPI1); test: Inhibition of human chymotrypsin using Suc-AAPF-MCA as substrate by fluorescence based assay; format: protein assay
# [9] = target: T4, Myeloblastin (Homo sapiens, UniProt P24158); test: Inhibition of purified human proteinase 3 using MeOSuc-AAPV-MCA as substrate by fluorescence based assay
# T4 sequence (P24158 whole entry): T1 sequence (whole entry)
# [10] = target: T5, Chymase (Homo sapiens, UniProt P23946); test: Inhibition of recombinant human chymase expressed in Pichia pastoris using NleTDY-pNA as substrate by fluorescence based assay
# T5 sequence (P23946 whole entry): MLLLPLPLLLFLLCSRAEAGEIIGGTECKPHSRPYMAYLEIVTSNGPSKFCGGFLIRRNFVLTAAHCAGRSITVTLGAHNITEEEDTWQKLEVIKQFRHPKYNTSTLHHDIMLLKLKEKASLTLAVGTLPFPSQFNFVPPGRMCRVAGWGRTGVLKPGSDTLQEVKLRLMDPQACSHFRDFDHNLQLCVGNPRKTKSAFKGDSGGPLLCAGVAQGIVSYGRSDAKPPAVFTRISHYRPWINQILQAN
# [11] = target: Prothrombin (Homo sapiens, UniProt P00734); test: Inhibition of recombinant human alpha thrombin using Boc-VPR-MCA as substrate by fluorescence based assay
# [12] = target: T6, Neutrophil elastase (Homo sapiens) (UniProt P08246); test: Inhibition of human neutrophil elastase at 2.5 to 40 nM using MeOSuc-AAPV-MCA as substrate by fluorescence based assay
# T6 sequence (whole entry): T3 sequence (P08246 whole entry)
inhibition activity (active/inactive) [2],SMILES,IC50 [4] [µM],"remaining at 24 h, 400 µM [5] [%]",IC50 [6] [µM],Ki [7] [µM],Ki [9] [µM],IC50 [10] [µM],IC50 [11] [µM],other results
Active,"CCC1NC(=O)[C@H](CC(=O)O)NC(=O)[C@@H]2CSSC[C@H](NC(=O)[C@H]([C@@H](C)CC)NC(=O)[C@@H]3CCCN3C(=O)[C@@H]3CCCN3C(=O)[C@H](CC(=O)O)NC(=O)[C@H](CO)NC1=O)C(=O)N[C@@H](CC(N)=O)C(=O)N1CCC[C@H]1C(=O)N[C@@H](CC(N)=O)C(=O)NCC(=O)N[C@@H]([C@@H](C)O)C(=O)N2 (stereo partly drawn) (HELM PEPTIDE1{C.D.[CCC(N[*:1])C(=O)[*:2]].S.D.P.P.I.C.N.P.N.G.T}$PEPTIDE1,PEPTIDE1,1:R3-9:R3|PEPTIDE1,PEPTIDE1,1:R1-14:R2$$$V2.0)",–,–,–,–,–,–,–,–
Active,"CCC1NC(=O)[C@H](CC(=O)O)NC(=O)[C@@H]2CSSC[C@H](NC(=O)[C@H]([C@@H](C)CC)NC(=O)[C@@H]3CCCN3C(=O)[C@@H]3CCCN3C(=O)[C@H](Cc3ccc(O)cc3)NC(=O)[C@H](CO)NC1=O)C(=O)N[C@@H](CC(N)=O)C(=O)N1CCC[C@H]1C(=O)N[C@@H](CC(N)=O)C(=O)NCC(=O)N[C@@H]([C@@H](C)O)C(=O)N2 (stereo partly drawn) (HELM PEPTIDE1{C.D.[CCC(N[*:1])C(=O)[*:2]].S.Y.P.P.I.C.N.P.N.G.T}$PEPTIDE1,PEPTIDE1,1:R3-9:R3|PEPTIDE1,PEPTIDE1,1:R1-14:R2$$$V2.0)",–,–,–,–,–,–,–,–
Active,"CCC1NC(=O)[C@H](Cc2ccc(O)cc2)NC(=O)[C@@H]2CSSC[C@H](NC(=O)[C@H]([C@@H](C)CC)NC(=O)[C@@H]3CCCN3C(=O)[C@@H]3CCCN3C(=O)[C@H](CC(=O)O)NC(=O)[C@H](CO)NC1=O)C(=O)N[C@@H](CC(N)=O)C(=O)N1CCC[C@H]1C(=O)N[C@@H](CC(N)=O)C(=O)NCC(=O)N[C@@H]([C@@H](C)O)C(=O)N2 (stereo partly drawn) (HELM PEPTIDE1{C.N.P.N.G.T.C.Y.[CCC(N[*:1])C(=O)[*:2]].S.D.P.P.I}$PEPTIDE1,PEPTIDE1,1:R3-7:R3|PEPTIDE1,PEPTIDE1,1:R1-14:R2$$$V2.0)",–,–,–,–,–,–,–,–
Active,"CCC1NC(=O)[C@H](Cc2ccc(O)cc2)NC(=O)[C@@H]2CSSC[C@H](NC(=O)[C@H]([C@@H](C)CC)NC(=O)[C@@H]3CCCN3C(=O)[C@@H]3CCCN3C(=O)[C@H](CCC(=O)O)NC(=O)[C@H](CO)NC1=O)C(=O)N[C@@H](CC(N)=O)C(=O)N1CCC[C@H]1C(=O)N[C@@H](CC(N)=O)C(=O)NCC(=O)N[C@@H]([C@@H](C)O)C(=O)N2 (stereo partly drawn) (HELM PEPTIDE1{C.N.P.N.G.T.C.Y.[CCC(N[*:1])C(=O)[*:2]].S.E.P.P.I}$PEPTIDE1,PEPTIDE1,1:R3-7:R3|PEPTIDE1,PEPTIDE1,1:R1-14:R2$$$V2.0)",–,–,–,–,–,–,–,–

# The next lines start with the molecule.
SMILES,inhibition activity (active/inactive) [2],IC50 [4] [µM],"remaining at 24 h, 400 µM [5] [%]",IC50 [6] [µM],Ki [7] [µM],Ki [9] [µM],IC50 [10] [µM],IC50 [11] [µM],other results
CC[C@H](C)[C@@H]1NC(=O)[C@@H]2CCCN2C(=O)[C@@H]2CCCN2C(=O)[C@H]([C@@H](C)CC)NC(=O)[C@H](CO)NC(=O)[C@H](CCCCN)NC(=O)[C@H]([C@@H](C)O)NC(=O)[C@@H](NC(=O)[C@H](CCCNC(=N)N)NC(=O)CN)CSSC[C@@H](C(=O)N[C@@H](Cc2ccccc2)C(=O)N2CCC[C@H]2C(=O)N[C@@H](CC(=O)O)C(=O)O)NC1=O,–,–,–,–,–,–,–,–,Stability [1]: Unstable
"CCC1NC(=O)[C@H](Cc2ccc(O)cc2)NC(=O)[C@@H]2CSSC[C@H](NC(=O)[C@H]([C@@H](C)CC)NC(=O)[C@@H]3CCCN3C(=O)[C@@H]3CCCN3C(=O)[C@H](Cc3c[nH]c4ccccc34)NC(=O)[C@H](CO)NC1=O)C(=O)N[C@@H](CC(N)=O)C(=O)N1CCC[C@H]1C(=O)N[C@@H](CC(N)=O)C(=O)NCC(=O)N[C@@H]([C@@H](C)O)C(=O)N2 (stereo partly drawn) (HELM PEPTIDE1{C.N.P.N.G.T.C.Y.[CCC(N[*:1])C(=O)[*:2]].S.W.P.P.I}$PEPTIDE1,PEPTIDE1,1:R3-7:R3|PEPTIDE1,PEPTIDE1,1:R1-14:R2$$$V2.0)",–,–,–,–,–,–,–,–,inhibition [3]: Active
"CCC1NC(=O)[C@H](Cc2ccc(O)cc2)NC(=O)[C@@H]2CSSC[C@H](NC(=O)[C@H]([C@@H](C)CC)NC(=O)[C@@H]3CCCN3C(=O)[C@@H]3CCCN3C(=O)[C@H](Cc3ccc(O)cc3)NC(=O)[C@H](CO)NC1=O)C(=O)N[C@@H](CC(N)=O)C(=O)N1CCC[C@H]1C(=O)N[C@@H](CC(N)=O)C(=O)NCC(=O)N[C@@H]([C@@H](C)O)C(=O)N2 (stereo partly drawn) (HELM PEPTIDE1{C.N.P.N.G.T.C.Y.[CCC(N[*:1])C(=O)[*:2]].S.Y.P.P.I}$PEPTIDE1,PEPTIDE1,1:R3-7:R3|PEPTIDE1,PEPTIDE1,1:R1-14:R2$$$V2.0)",–,> 10,90 to 95,> 10,0.0032,0.007,> 10,> 10,IC50 [8]: > 10 µM; inhibition [3]: Active
"CCC1NC(=O)[C@H](Cc2ccc(O)cc2)NC(=O)[C@@H]2CSSC[C@H](NC(=O)[C@H]([C@@H](C)CC)NC(=O)[C@@H]3CCCN3C(=O)[C@@H]3CCCN3C(=O)[C@H](Cc3ccc(O)cc3)NC(=O)[C@H](CO)NC1=O)C(=O)N[C@@H](CC(N)=O)C(=O)N1CCC[C@H]1C(=O)N[C@@H](CC(N)=O)C(=O)NCC(=O)N[C@@H](Cc1ccc(-c3ccccc3)cc1)C(=O)N2 (stereo partly drawn) (HELM PEPTIDE1{[O=C([C@H](Cc1ccc(-c2ccccc2)cc1)N[*:1])[*:2]].C.Y.[CCC(N[*:1])C(=O)[*:2]].S.Y.P.P.I.C.N.P.N.G}$PEPTIDE1,PEPTIDE1,2:R3-10:R3|PEPTIDE1,PEPTIDE1,1:R1-14:R2$$$V2.0)",–,> 10,90 to 95,> 10,0.024,0.017,> 10,> 10,IC50 [8]: > 10 µM; inhibition [12]: Active
"CCCC1NC(=O)[C@H](Cc2ccc(O)cc2)NC(=O)[C@@H]2CSSC[C@H](NC(=O)[C@H]([C@@H](C)CC)NC(=O)[C@@H]3CCCN3C(=O)[C@@H]3CCCN3C(=O)[C@H](Cc3ccc(O)cc3)NC(=O)[C@H](CO)NC1=O)C(=O)N[C@@H](CC(N)=O)C(=O)N1CCC[C@H]1C(=O)N[C@@H](CC(N)=O)C(=O)NCC(=O)N[C@@H](Cc1ccc(-c3ccccc3)cc1)C(=O)N2 (stereo partly drawn) (HELM PEPTIDE1{[O=C([C@H](Cc1ccc(-c2ccccc2)cc1)N[*:1])[*:2]].C.Y.[CCCC(N[*:1])C(=O)[*:2]].S.Y.P.P.I.C.N.P.N.G}$PEPTIDE1,PEPTIDE1,2:R3-10:R3|PEPTIDE1,PEPTIDE1,1:R1-14:R2$$$V2.0)",–,> 5,90 to 95,> 10,0.016,0.0061,> 10,> 10,Ki [8]: 0.463 µM
CCC1NC(=O)[C@H](Cc2ccc(O)cc2)NC(=O)[C@@H]2CSSC[C@H](NC(=O)[C@H]([C@@H](C)CC)NC(=O)[C@@H]3CCCN3C(=O)[C@@H]3CCCN3C(=O)[C@H](Cc3ccc(O)cc3)NC(=O)[C@H](CO)NC1=O)C(=O)N[C@@H](CC(N)=O)C(=O)N1CCC[C@H]1C(=O)N[C@@H](CC(N)=O)C(=O)NCC(=O)N[C@@H](CCCCNC(=O)OCc1ccccc1Cl)C(=O)N2 (stereo partly drawn) (cyclo(CNPNGK(ClZ)CY[ξAbu]SYPPI); disulfide 1-7),–,–,–,–,–,–,–,–,inhibition [12]: Active
